In the experiment the target is Translocator protein (Rattus norvegicus, UniProt P16257). In words: Displacement of [3H]PK115 from peripheral benzodiazepine receptor in Sprague-Dawley rat cortical membrane. The method in brief: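 Male Sprague–Dawley rats, 200–250 g; cerebral cortex homogenized in ice-cold PBS pH 7.4, washed twice by centrifugation at 40,000g. Filtration on PEI-presoaked GF/B filters, scintillation counting. IC50 from 6–10 concentrations in triplicate; mean ± SEM of three determinations.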
Chain of Translocator protein (P16257 whole entry, looked up): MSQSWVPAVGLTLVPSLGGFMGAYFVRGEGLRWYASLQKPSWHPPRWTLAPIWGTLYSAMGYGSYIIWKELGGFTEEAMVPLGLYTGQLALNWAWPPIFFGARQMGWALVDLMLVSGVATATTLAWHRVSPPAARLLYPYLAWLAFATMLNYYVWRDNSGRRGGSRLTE
Background: Displacement assays read how much labelled ligand stays bound in the presence of the test substance.
`CN(Cc1ccccc1)C(=O)/C=C1\c2nc3ccccc3cc2C(=O)N1c1ccc(Cl)cc1` registered an IC50 of 26 nM.
For `CN(C(=O)/C=C1\c2nc3ccccc3cc2C(=O)N1c1ccc(Cl)cc1)c1ccc(Cl)cc1`, the half-maximal inhibitory concentration (IC50) stood at 0.62 nM.
Compound `COc1ccc(N(C)C(=O)/C=C2\c3nc4ccccc4cc3C(=O)N2c2ccc(Cl)cc2)cc1` gave an IC50 of 0.9 nM.
As to `COc1ccc(NC(=O)/C=C2\c3nc4ccccc4cc3C(=O)N2c2ccc(Cl)cc2)cc1`, the IC50 is 76 nM.
`COc1ccc(N(C)C/C=C2\c3nc4ccccc4cc3C(=O)N2c2ccc(Cl)cc2)cc1`: the half-maximal inhibitory concentration (IC50) stood at 2360 nM.
Consider `COc1ccc(N(C)C(=O)/C=C2\c3nc4ccccc4cc3C(=O)N2c2ccccc2)cc1`, for which the IC50 stood at 12 nM.
For `CN(C(=O)/C=C1\c2nc3ccccc3cc2C(=O)N1c1ccccc1)c1ccc(Cl)cc1`, the IC50 is 10 nM.
With `C#CCN(C)C(=O)/C=C1\c2nc3ccccc3cc2C(=O)N1c1ccc(Cl)cc1`, the IC50 worked out at 320 nM.
As for `CN(C(=O)/C=C1\c2nc3ccccc3cc2C(=O)N1c1ccc(Cl)cc1)c1ccc(O)cc1`, the figure is 74 nM; as for `CN(C(=O)/C=C1\c2nc3ccccc3cc2C(=O)N1c1ccc(Cl)cc1)c1ccccc1`, 44 nM.
As to `CCN(Cc1ccccc1)C(=O)/C=C1\c2nc3ccccc3cc2C(=O)N1c1ccc(Cl)cc1`, the IC50 was 15 nM.

One may read the IC50 as the concentration at which inhibition is half-maximal. Higher therefore signals weaker potency.
